This is an account of results in ChEMBL document CHEMBL3994609, “Model-Based Discovery of Synthetic Agonists for the Zn2+-Sensing G-Protein-Coupled Receptor 39 (GPR39) Reveals Novel Biological Functions” (J Med Chem, 2017).

SMILES strings stand for the structures. Active and inactive are the calls of the source. No cut-off for these calls is given here.

Series [1] addresses T1, G-protein coupled receptor 39 (Homo sapiens, UniProt O43194).
T1 sequence (O43194 whole entry): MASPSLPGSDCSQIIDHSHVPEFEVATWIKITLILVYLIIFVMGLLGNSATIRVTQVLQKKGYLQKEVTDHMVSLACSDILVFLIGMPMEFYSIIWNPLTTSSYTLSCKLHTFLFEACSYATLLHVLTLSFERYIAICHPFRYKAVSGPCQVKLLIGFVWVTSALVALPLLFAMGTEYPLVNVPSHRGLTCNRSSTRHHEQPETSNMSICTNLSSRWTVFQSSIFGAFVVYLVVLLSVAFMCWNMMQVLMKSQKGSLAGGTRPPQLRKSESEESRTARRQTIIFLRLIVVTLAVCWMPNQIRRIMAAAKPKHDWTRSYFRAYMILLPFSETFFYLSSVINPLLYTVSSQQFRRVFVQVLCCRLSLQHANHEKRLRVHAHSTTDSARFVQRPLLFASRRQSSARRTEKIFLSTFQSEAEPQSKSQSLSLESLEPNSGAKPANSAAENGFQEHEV
Description: Agonist activity at human GPR39 expressed in HEK293 cells co-expressing Galphaq assessed as myo-[2-3H]inositol phosphate accumulation in presence of 10 uM Zn2+ measured after 75 mins by scintillation proximity assay. Format: functional, cell-based. (In general: SPA uses beads or plates that emit light when radiolabelled molecules are held near them.)

Series [2] deals with T2, G-protein coupled receptor 39 (Homo sapiens) (UniProt O43194).
T2 sequence (whole entry): T1 sequence (O43194 whole entry)
Description: Agonist activity at human GPR39 expressed in HEK293 cells co-expressing Galphaq assessed as myo-[2-3H]inositol phosphate accumulation in presence of 100 nM Zn2+ measured after 75 mins by scintillation proximity assay. The series is classed as functional, cell-based.

Series [3] addresses T2, G-protein coupled receptor 39 (Homo sapiens). Description: Agonist activity at human GPR39 expressed in HEK293 cells co-expressing Galphaq assessed as myo-[2-3H]inositol phosphate accumulation in presence of 10 uM Zn2+ measured after 75 mins by scintillation proximity assay relative to zinc. Format: functional, cell-based.
Series [4] shares this target. Description: (§1) Agonist activity at human GPR39 expressed in HEK293 cells co-expressing Galphaq assessed as myo-[2-3H]inositol phosphate accumulation measured after 75 mins by scintillation proximity assay. Format: functional, cell-based.
Series [5] concerns the target T1, G-protein coupled receptor 39. The series is described as §1. The series is classed as functional, cell-based.
The next series relates to Pancreatic islet. Description: Induction of glucose-stimulated insulin release in mouse pancreatic islets at 1 uM pretreated for 24 hrs followed by glucose addition measured after 30 mins. Format: functional, cell-based. Summed up:
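Islets isolated from GPR39-deficient mice and wild-type littermates on five independent days, 2 to 3 mice per day; insulin secretion measured with vehicle or 1 μM compound.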

Series [6] addresses T3, G-protein coupled receptor 39 (Mus musculus, UniProt Q5U431).
T3 sequence (Q5U431 whole entry): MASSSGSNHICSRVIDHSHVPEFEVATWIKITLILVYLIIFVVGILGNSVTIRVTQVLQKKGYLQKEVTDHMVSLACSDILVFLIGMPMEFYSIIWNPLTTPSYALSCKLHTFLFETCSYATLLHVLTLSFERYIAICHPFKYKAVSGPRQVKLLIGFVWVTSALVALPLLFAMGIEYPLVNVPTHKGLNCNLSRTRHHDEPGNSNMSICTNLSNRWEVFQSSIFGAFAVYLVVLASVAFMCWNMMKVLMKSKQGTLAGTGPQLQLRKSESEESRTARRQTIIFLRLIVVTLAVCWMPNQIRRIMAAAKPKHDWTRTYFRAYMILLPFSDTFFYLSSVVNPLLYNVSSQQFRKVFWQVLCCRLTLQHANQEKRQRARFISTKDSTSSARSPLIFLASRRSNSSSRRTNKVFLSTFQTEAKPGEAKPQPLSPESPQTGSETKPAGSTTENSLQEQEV
Description: Agonist activity at mouse GPR39 expressed in HEK293 cells co-expressing Galphaq assessed as myo-[2-3H]inositol phosphate accumulation measured after 75 mins by scintillation proximity assay. The series is classed as functional, cell-based.

A short description of series [7]: Intrinsic clearance in human liver microsomes assessed per mg protein at 3 uM measured after 45 mins by LC-MS/MS analysis. Format: ADME, microsome. As to conditions: read-out: CLH. On the technique in general: Microsomes from liver hold many membrane-bound enzymes, among them those of drug oxidation.
Series [8] in a line: Half life in human liver microsomes at 3 uM measured by LC-MS/MS analysis. The series is classed as ADME, microsome.

What is called EC50 is the concentration giving half of the maximal effect. Take `C/C(=N\NC(=O)c1cc2ccccc2cc1O)c1ccc(N)cc1`: in series [1], the EC50 amounted to 1100 nM. Besides, the result in series [2] and in series [4] was inactive. For the same compound, the fold change (FC) in series [3] was 2.
Turning to `Cc1nn(-c2ncnc3nc[nH]c23)c2c1C(OC1CCCC1)CC(=O)N2` (stereo not given), the EC50 was found to be 2 nM in series [1] and 62 nM in [5].
For `Cc1nn(-c2ncnc3nc[nH]c23)c2c1C(C(=O)NCc1ccccc1)CC(=O)N2` (stereo not given), in that order: 5 nM and 2930 nM.
The half-life is how long it takes for the measured level to halve. Lower therefore signals fast loss. With `Cc1nn(-c2ncnc3nc[nH]c23)c2c1C(c1ccc(OC(C)C)cc1)CC(=O)N2` (stereo not given), the EC50 is 18 nM in series [1], 380 nM in series [6] and 2700 nM in series [5]. The outcome in the series on Pancreatic islet was inactive. Further, the microsomal CLint at 3 µM in series [7] came to 58.3 µL/min/mg. Besides, in series [8], the half-life at 3 µM was 24 min.
With `OCC(O)/C=N/Nc1nc(Nc2ccccc2)nc(Nc2ccccc2)n1` (stereo not given), the EC50 in series [1] came to 750 nM. In addition, the result in [2] and in series [4] was inactive. Further, the fold change (FC) in series [3] amounted to 2.
As to `Cc1nn(-c2ncnc3nc[nH]c23)c2c1C(C(=O)N(C)c1ccccc1)CC(=O)N2` (stereo not given), the EC50 is 32 nM in series [1] and 5220 nM in [5].
With `COc1ccc(CCOC2CC(=O)Nc3c2c(C)nn3-c2ncnc3nc[nH]c23)cc1` (stereo not given), the figures for the EC50 in series [1] and in series [5] were 2 nM and 70 nM, respectively.
As for `Cc1nn(-c2ncnc3nc[nH]c23)c2c1C(C(=O)N(C)c1nccs1)CC(=O)N2` (stereo not given), the values for the EC50 in [1] and in series [5] were 18 nM and 3300 nM, respectively.
Take `Cc1nn(-c2ncnc3nc[nH]c23)c2c1C(NC(=O)c1ccccc1)CC(=O)N2` (stereo not given): the EC50 was 3 nM in [1] and 158 nM in series [5].
The matching figures for `Cc1nn(-c2ncnc3nc[nH]c23)c2c1C(OCCc1ccccc1)CC(=O)N2` (stereo not given): 3 nM and 40 nM.
For `Cc1nn(-c2ncnc3nc[nH]c23)c2c1C(OC(=O)c1ccc(F)cc1)CC(=O)N2` (stereo not given), in that order: 4 nM and 245 nM.
For `Cc1nn(-c2ncnc3nc[nH]c23)c2c1C(NC(=O)Cc1cccs1)CC(=O)N2` (stereo not given), in that order: 3 nM and 244 nM.
Regarding `Cc1nn(-c2ncnc3nc[nH]c23)c2c1C(C(=O)NCc1ccc3c(c1)OCO3)CC(=O)N2` (stereo not given), the EC50 in series [1] came out at 7 nM; in [5], 791 nM.
For the compound `Cc1nn(-c2ncnc3nc[nH]c23)c2c1C(c1ccc(F)cc1F)CC(=O)N2` (stereo not given), in series [5], the EC50 was found to be 460 nM.
Take `Cc1noc(C)c1COC1CC(=O)Nc2c1c(C)nn2-c1ncnc2nc[nH]c12` (stereo not given): the EC50 in series [1] stood at 5 nM.
For `Cc1nn(-c2ncnc3nc[nH]c23)c2c1C(NC(=O)Cc1ccccc1)CC(=O)N2` (stereo not given), the EC50 in series [1] turned out to be 3 nM; in series [5], 418 nM.
For the compound `Cc1nn(-c2ncnc3nc[nH]c23)c2c1C(OCCn1nccc1C)CC(=O)N2` (stereo not given), the EC50 in series [1] came to 10 nM; in series [5] it was 1620 nM.
Turning to `CC(C)(C)c1cc(C(=O)N/N=C/c2ccc(O)cc2O)[nH]n1`, the EC50 in series [1] came to 240 nM. The outcome in series [2] and in [4] was inactive. The fold change (FC) in [3] was 2.
In the case of `Cc1nn(-c2ncnc3nc[nH]c23)c2c1C(C(=O)Nc1ccccc1)CC(=O)N2` (stereo not given), the EC50 in series [1] stood at 10 nM.
As for `Cc1nn(-c2ncnc3nc[nH]c23)c2c1C(OCc1ccc(F)cc1)CC(=O)N2` (stereo not given), the EC50 in series [1] was found to be 1 nM; in [5], 126 nM.
In the case of `CCCCCCCCOC1CC(=O)Nc2c1c(C)nn2-c1ncnc2nc[nH]c12` (stereo not given), the EC50 amounted to 8 nM in [1] and 388 nM in [5].
For `Cc1cc(C)n(CCOC2CC(=O)Nc3c2c(C)nn3-c2ncnc3nc[nH]c23)n1` (stereo not given), in that order: 16 nM and 2000 nM.
For `Cc1nn(-c2ncnc3nc[nH]c23)c2c1C(C(=O)NCc1ccc(F)cc1)CC(=O)N2` (stereo not given), in that order: 4 nM and 1220 nM.
The matching figures for `Cc1nn(-c2ncnc3nc[nH]c23)c2c1C(OCc1ccccc1F)CC(=O)N2` (stereo not given): 4 nM and 78 nM.
In the case of `Cc1nn(-c2ncnc3nc[nH]c23)c2c1C(OCc1ccccc1Cl)CC(=O)N2` (stereo not given), the EC50 worked out at 2 nM in series [1] and 47 nM in [5].
The matching figures for `Cc1nn(-c2ncnc3nc[nH]c23)c2c1C(OCc1ccc(C#N)cc1)CC(=O)N2` (stereo not given): 4 nM and 60 nM.
In the case of `Cc1nn(-c2ncnc3nc[nH]c23)c2c1C(OCCn1cccn1)CC(=O)N2` (stereo not given), the EC50 in series [1] is 16 nM; in [5] it was 2260 nM.
For `Cc1nn(-c2ncnc3nc[nH]c23)c2c1C(OCc1ccc(C(C)C)cc1)CC(=O)N2` (stereo not given), in that order: 5 nM and 1690 nM.
Turning to `Cc1nn(-c2ncnc3nc[nH]c23)c2c1C(OC(=O)Cc1ccccc1)CC(=O)N2` (stereo not given), the values for the EC50 in [1] and in series [5] were 6 nM and 381 nM, respectively.
As for `CCC(C(=O)NC1CC(=O)Nc2c1c(C)nn2-c1ncnc2nc[nH]c12)c1ccccc1` (stereo not given), the EC50 in series [1] was 5 nM; in series [5], 79 nM.
With `Cc1nn(-c2ncnc3nc[nH]c23)c2c1C(OCc1ccccc1C#N)CC(=O)N2` (stereo not given), the EC50 in series [1] was determined as 8 nM; in series [5], 127 nM.
As to `Cc1cc(C)nc(-n2nc(C)c3c2NC(=O)CC3c2ccc(F)cc2F)n1` (stereo not given), the concentration for a half-maximal effect (EC50) in [5] was > 10000 nM.
For the compound `Cc1nn(-c2ncnc3nc[nH]c23)c2c1C(OCc1ccc(Cl)cc1Cl)CC(=O)N2` (stereo not given), the EC50 worked out at 4 nM in [1] and 243 nM in series [5].
On to `C=CCN1c2c(n(C)c(=O)n(C)c2=O)NC1N/N=C/c1ccc(O)cc1O` (stereo not given), for which the EC50 in series [1] was determined as 340 nM. Also, the result in series [2] and in series [4] was inactive. For the same compound, in [3], the fold change (FC) was determined as 2.
Regarding `Cc1nn(-c2ncnc3nc[nH]c23)c2c1C(OCC(C)C)CC(=O)N2` (stereo not given), the EC50 in series [1] amounted to 4 nM; in series [5], 111 nM.
For `Cc1nn(-c2ncnc3nc[nH]c23)c2c1C(OCC(=O)c1ccc(F)cc1)CC(=O)N2` (stereo not given), in that order: 3 nM and 973 nM.
